An excerpt weighted towards active compounds, which were near 4.7% of everything screened.
697 NFkB inh – inhibitors of the PMA/ionomycin-induced NF-kB reporter in 697 B cells; 330,000 tested, 0.33% active; inhibition, % at 4 µM; 697 B-cell NF-kB luciferase reporter, 16 h; AID 435022; in the data active = inhibition above about 35%
Jurkat NFkB inh – inhibitors of the PMA/ionomycin-induced NF-kB reporter in Jurkat cells; PMA/ionomycin-induced NF-kB luciferase reporter, luminescence; inhibition, % at 4 µM; 330,000 tested, 0.53% active; in the data active = inhibition above about 50%
aSyn 5UTR inh – 5' untranslated region of α-synuclein, MLPCN primary screen; alpha-synuclein 5'UTR reporter, inhibitor activity; inhibition, % (tested at 7.5 µM); 300,000 tested, 0.82% active; in the data active = inhibition above about 60%;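 note: H4 neuroglioblastoma cells stably carrying SNCA 5'UTR luciferase fusion; 0% = DMSO wells and 100% = positive control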
Mdm2-MdmX inh – disrupts the human Mdm2-MdmX interaction; O15151+Q00987; SaOS-2 split-luciferase Mdm2/MdmX complementation, luminescence; inhibition, % at 8 µM; 330,000 tested, 3% active;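 active = inhibition of at least 50% at 8 µM in the primary screen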
Target sequence (O15151 whole entry, looked up): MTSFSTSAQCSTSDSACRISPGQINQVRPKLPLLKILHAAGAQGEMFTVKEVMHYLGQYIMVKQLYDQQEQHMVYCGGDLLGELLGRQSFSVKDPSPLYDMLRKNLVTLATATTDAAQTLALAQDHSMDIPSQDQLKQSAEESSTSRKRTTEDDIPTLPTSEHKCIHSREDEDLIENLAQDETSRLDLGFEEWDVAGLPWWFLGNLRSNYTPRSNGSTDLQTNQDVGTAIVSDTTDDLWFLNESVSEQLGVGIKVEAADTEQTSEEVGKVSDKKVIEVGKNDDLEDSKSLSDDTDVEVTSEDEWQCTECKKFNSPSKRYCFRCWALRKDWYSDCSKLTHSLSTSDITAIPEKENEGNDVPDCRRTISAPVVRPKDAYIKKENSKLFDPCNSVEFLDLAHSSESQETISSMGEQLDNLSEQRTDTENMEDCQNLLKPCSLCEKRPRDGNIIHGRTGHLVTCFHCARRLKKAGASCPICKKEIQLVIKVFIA
Target sequence (Q00987 whole entry, looked up): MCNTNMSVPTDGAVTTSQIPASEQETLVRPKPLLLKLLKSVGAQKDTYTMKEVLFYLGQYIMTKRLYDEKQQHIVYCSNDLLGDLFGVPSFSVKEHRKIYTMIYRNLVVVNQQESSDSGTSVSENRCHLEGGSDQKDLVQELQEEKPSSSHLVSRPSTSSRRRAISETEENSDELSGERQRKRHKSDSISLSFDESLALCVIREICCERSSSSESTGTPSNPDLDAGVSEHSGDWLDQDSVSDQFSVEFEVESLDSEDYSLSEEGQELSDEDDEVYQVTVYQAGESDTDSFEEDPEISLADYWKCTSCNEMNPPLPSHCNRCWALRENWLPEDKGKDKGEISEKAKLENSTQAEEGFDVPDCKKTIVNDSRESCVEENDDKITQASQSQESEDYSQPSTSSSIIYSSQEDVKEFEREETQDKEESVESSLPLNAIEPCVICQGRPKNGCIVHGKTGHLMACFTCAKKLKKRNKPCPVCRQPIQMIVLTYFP
VIM-2 inhibitor – blocks Pseudomonas aeruginosa VIM-2 metallo-beta-lactamase; purified VIM-2, nitrocefin hydrolysis, epi-absorbance fluorescence; inhibition, % at 5.6 µM; 290,000 tested, 0.89% active;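 active = inhibition above the mean of all tested compounds plus 3 SD, cutoff set per screening run, cut at about 7.5% in these data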;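 note: red hydrolysis product quenches plate fluorescence so inhibitors raise well fluorescence; 0% = enzyme with DMSO and 100% = DMSO without enzyme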
IMP-1 inhibitor – inhibitors of Pseudomonas aeruginosa IMP-1 metallo-beta-lactamase | purified IMP-1, nitrocefin hydrolysis, epi-absorbance fluorescence | inhibition, % at 5.6 µM | 290,000 tested, 0.45% active | AID 1556;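 active = inhibition above the mean plus 3 SD of all compounds in the same screening run, cut at about 4.5% in these data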;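 note: 0% = IMP-1 with DMSO and 100% = DMSO wells lacking enzyme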
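Assay system: purified recombinant IMP-1 beta-lactamase. Input: IMP-1 0.2 nM before substrate addition. Buffer or medium: Zinc- and detergent-supplemented HEPES buffer, pH 7.1. Schedule: 25 °C, 15 min preincubation, 25 min reaction. Signal: Epi-absorbance fluorescence, 480 nm excitation, 530 nm emission. Evaluation: percent inhibition from optical density relative to buffer-blank wells.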
Mdm2-MdmX conf – confirmation of human Mdm2/MdmX interaction inhibitors; shares compounds with Mdm2-MdmX inh; Mdm2-MdmX binding, luminescent assay; inhibition, % at 8 µM; 10,000 tested, 55% active; AID 489028; in the data active = inhibition above about 40%
Full FLuc ctr – counter-screen for Mdm2/MdmX inhibitors: full-length luciferase. shares compounds with Mdm2-MdmX inh. SaOS-2 full-length luciferase counterscreen, luminescence. inhibition, % at 8 µM. 6,200 tested, 77% active. AID 504607;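 active = mean inhibition at 8 µM reaching about 37%, which flags the compound as non-specific, limit read from the data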;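 note: p53-null SaOS-2 cells with luciferase driven by a doxycycline-inducible promoter; compound on cells about two nights before reading with doxycycline added after day one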
* marks the source's active call; other numbers are inactive results; ? = inconclusive; / = no result given.

SMILES | 697 NFkB inh | Jurkat NFkB inh | aSyn 5UTR inh | Mdm2-MdmX inh | VIM-2 inhibitor | IMP-1 inhibitor | Mdm2-MdmX conf | Full FLuc ctr
CC(=O)O/N=C(\N)Cc1ccc(-c2csnn2)cc1 | -2 | 1 | -19 | 0 | -1 | -3 | / | /
CC1=CC(C)(C)N2C(=O)C(=O)c3cc(OC(=O)c4ccco4)cc1c32 | 11 | 46 | -14 | 75* | 2 | 0 | 59* | 52*
COc1ccc(-c2oc3cccnc3c2C#CC2(O)CCCCC2)cc1 | 1 | -8 | 8 | 52* | 1 | -2 | 39 | /
CN1CCN(c2ccc(NC(=O)c3ccc([N+](=O)[O-])o3)cc2Cl)CC1 | -10 | 25 | ? | 64* | 5 | -2 | 50* | 19
CCCCC1(C)NC(=O)N(CC(=O)N2CCc3ccccc32)C1=O (configuration not stated) | -6 | 26 | / | 3 | / | / | / | /
CC(C)C(=O)N1CCN(c2ccc(NC(=O)c3ccc([N+](=O)[O-])o3)cc2)CC1 | -6 | 15 | 35 | 72* | 1 | 0 | 52* | 23
CC(=O)Nc1ccc(Oc2ccc(S(=O)(=O)N3CCCC3)cn2)cc1 | 16 | 16 | / | 15 | / | / | / | /
CCOc1cc(CNCCO)cc(Br)c1OCc1ccccc1 | -5 | 43 | 1 | 17 | -4 | -3 | / | /
COc1ccc2nc(NC(=O)CC3Oc4ccccc4NC3=O)sc2c1 (configuration not stated) | 17 | 0 | 4 | 31 | -3 | -4 | / | /
Cc1nn(CC(=O)N2CCN(c3ccccn3)CC2)c(=O)c2cc3sccc3n12 | -1 | -6 | 7 | 27 | 2 | -1 | / | /
COc1cc(CNC(C)c2ccccc2)cc(Cl)c1OCC(=O)Nc1ccccc1 (configuration not stated) | 4 | 13 | -25 | 68* | -1 | -2 | 56* | 51*
COc1ccc(-n2cc3ccc([N+](=O)[O-])cc3n2)cc1 | -233 | -146 | -91 | -210 | 0 | -2 | / | /
O=C(Nc1ccc(N2CCOCC2)cc1)c1cc(-c2ccncc2)nc2ccccc12 | 7 | 9 | 10 | 0 | -1 | 0 | / | /
CCOC(=O)N1CCN(S(=O)(=O)c2ccc(C(=O)Nc3nc4ccc(F)cc4s3)cc2)CC1 | -11 | 9 | -4 | 55* | 0 | -1 | 23 | /
COc1cc(-c2ccc3oc(-c4ccsc4)c(C#CC4(O)CCCCC4)c3c2)cc(OC)c1OC | -5 | 2 | 32 | 52* | / | / | 9 | /
COc1ccc(S(=O)(=O)Nc2ccc(-c3ccc4nnc(C)n4n3)cc2)c(OC)c1 | 32 | 2 | / | 71* | / | / | 36 | /
Cc1ccc2c(c1)C(=O)C(=O)N2Cc1ccc(C(F)(F)F)cc1 | 8 | 2 | / | 72* | / | / | 14 | /
CC(C)(C)C(C(Oc1ccc(Cl)cc1)n1cncn1)n1nnnc1C(c1cccc(Cl)c1)N1CCCCC1 (configuration not stated) | -23 | -11 | 24 | 57* | 0 | -3 | 31 | /
CC(C)(CO)NCc1c(OCc2ccc(Cl)cc2)ccc2ccccc12 | -14 | -9 | -17 | 55* | -1 | -1 | 29 | /
CC(C)c1ccc(NC2CCCN(C(=O)CCN3CCCCO3)C2)cc1 (configuration not stated) | 1 | -19 | 7 | -12 | -2 | -2 | / | /
NC(N)=N/N=C/c1ccc(OCc2ccccc2)cc1 | -34 | 28 | -70 | 55* | 0 | -3 | 23 | /
O=C1CC(c2ccco2)Cc2c1cnn2-c1nc2ccccc2s1 (configuration not stated) | -12 | 3 | -21 | 50* | -3 | -3 | 6 | /
O=C(NCCc1csc(-c2ccc(C(F)(F)F)cc2)n1)c1cccs1 | -11 | 20 | 5 | 14 | -4 | -4 | / | /
CC1CCCC(C)N1C(=C(Cl)Cl)C(=C1SCCS1)[N+](=O)[O-] (configuration not stated) | 2 | -1 | 1 | 8 | -7 | -3 | / | /
COc1ccc2[nH]cc(C(=O)CN3CC(C)CC(C)C3)c2c1 (configuration not stated) | 5 | -13 | -3 | 1 | -4 | -3 | / | /
SMILES | 697 NFkB inh | Jurkat NFkB inh | aSyn 5UTR inh | Mdm2-MdmX inh | VIM-2 inhibitor | IMP-1 inhibitor | Mdm2-MdmX conf | Full FLuc ctr
COc1ccc(-c2cc(C(=O)N(C)Cc3nc4ccccc4c(=O)[nH]3)c3ccccc3n2)cc1OC | 3 | -2 | / | 52* | / | / | 12 | /
CCOC(=O)c1cc2c(N)c(C(=O)c3ccc(Br)cc3)sc2[nH]c1=O | 9 | 3 | 6 | 29 | 2 | 0 | / | /
CC1CCN(Cc2c(C(=O)N/N=C/c3ccc(C(C)(C)C)cc3)nnn2-c2nonc2N)CC1 | -54 | -5 | 64* | 50* | 0 | 0 | 27 | /
Cc1cc(C)cc(OCC(=O)OCc2cc([N+](=O)[O-])cc3c2OCOC3)c1 | 10 | -2 | / | 8 | / | / | / | /
CC(C)C[C@H]1CN=C(Nc2ccccc2)N1CCCC1CCCCC1 | 16 | 20 | -69 | 50* | 0 | -2 | 24 | /
Cc1cc(C(=O)Nc2nc(-c3ccccn3)cs2)ccc1[N+](=O)[O-] | -3 | -3 | 31 | 63* | 0 | -1 | 64* | 40*
CCc1ccc2nc(N(CCN(C)C)C(=O)/C=C/c3cccs3)sc2c1 | -7 | 13 | -8 | 51* | 0 | 0 | 21 | /
Cc1cccc(C)c1NC(=O)CSC(=O)c1sc2ccccc2c1Cl | 16 | 14 | -13 | 20 | -1 | -2 | / | /
O=C(CCCCCn1c(=S)[nH]c2ccc(N3CCOCC3)cc2c1=O)NCCc1ccccc1 | -13 | -2 | -6 | 51* | -4 | -5 | -10 | /
COc1ccccc1NC(=O)CCC(=O)OCC(=O)c1ccc(C)c([N+](=O)[O-])c1 | 18 | 13 | 6 | 16 | -2 | -1 | / | /
CC(=O)N(C(C)=O)c1ncnc2c1c(-c1ccc(Cl)cc1)nn2C(C)(C)C | -61 | -10 | 59 | 40 | -2 | -3 | / | /
CCOC(=O)c1c(C)[nH]c(C(=O)OCC(=O)Nc2cc(C)ccc2OC)c1C | -25 | -6 | 8 | 99* | 0 | -2 | 6 | /
Cc1ccccc1N(CC(=O)NCC1CCCO1)C(=O)CNS(=O)(=O)c1ccc(F)cc1 (configuration not stated) | 8 | -2 | -8 | 23 | -1 | -1 | / | /
C=CCC[C@H](Cc1ccc(F)cc1)C(=O)OC[C@@H](NC(=O)[C@@H](CC=C)CC(=O)N(CCO)Cc1ccccc1)C(C)(C)C | -4 | 1 | / | 50* | / | / | 15 | /
CC(C)(C)OC(=O)C[C@H]1C/C=C\C[C@H](CC(=O)NCCO)C(=O)N2CCC[C@@H]2COC1=O | 5 | -9 | / | 12 | / | / | / | /
Cc1cc2nc(-c3ccc(SCC(=O)Nc4ccc(S(=O)(=O)N5CCCC5)cc4)nc3)[nH]c2cc1C | -125 | -107 | -147 | 69* | -4 | -3 | -8 | /
CCOC(=O)C1=C(O)/C(=C/c2cc(OC)c(O)c(OC)c2)SC1=Nc1ccc(OC)cc1 | / | / | -10 | / | -1 | -3 | / | /
COc1cccc(Sc2ccccc2/C=N/NC(N)=O)c1 | -55 | 25 | 16 | 53* | -2 | -3 | 67* | 58*

Screens as filed in PubChem.
